Only some compounds are listed: those with a hit (about 4.9% of all), similar ones and a draw of the others.
STAT3 blocker = inhibitors of IL-6 induced STAT3 signaling | U3A cells, IL-6 STAT3-luciferase reporter, luminescence; host cell line lacks STAT1 | inhibition, % at 5.5 µM | hit rate 0.89% among 190,000 | AID 862;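 active = inhibition above the mean inhibition across all screened compounds plus 3 SD, cut at about 44% in these data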;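 note: 0% = DMSO only wells and 100% = 100 µM nifuroxazide control wells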
APP 5'UTR act = APP 5'UTR luciferase reporter activation | SH-SY5Y APP 5'UTR luciferase reporter, luminescence; zero percent = DMSO vehicle wells | activation, % at 2 µM | hit rate 1% among 190,000;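 active = activation above a set limit, based on mean plus 3 SD of controls, cut at about 140% in these data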
NF-kB expr up = compounds increasing NF-kB expression in human neuronal cells. fold change at 12.5 µM. AID 1239. NF-kB reporter expression; hits give high values. hit rate 1.6% among 190,000; in the data active = fold change above about 3.3
STAT1 act = activators of IFN-gamma induced STAT1 signaling. hit rate 2.6% among 200,000. NIH 3T3 STAT1-luciferase reporter, luminescence; 100% = IFN-gamma alone, no compound. activation (% of control), % at 5.5 µM;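 active = activation above the screen-wide mean activation plus 3 SD, cut at about 130% in these data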;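 note: raw ratio to IFN-gamma control signal so 100% means no change and 0% no light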
STAT1 blocker = reduces IFN-gamma driven STAT1 reporter signal; inhibition, % at 5.5 µM; hit rate 0.35% among 200,000; NIH 3T3 STAT1-luciferase reporter, luminescence;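 active = inhibition above a set limit, the mean inhibition across all tested compounds plus 3 SD, cut at about 34% in these data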;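 note: 0% = IFN-gamma with DMSO and 100% = IFN-gamma with 300 µM nifuroxazide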
STAT3 activator = increases IL-6 driven STAT3 reporter signal | U3A cells, IL-6 STAT3-luciferase reporter, luminescence; 100% = signal with IL-6 EC80 alone | hit rate 0.91% among 190,000 | activation (% of control), % at 5.6 µM;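 active = activation above the screen-wide mean of compound activation plus 3 SD, cut at about 130% in these data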;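 note: 0% = background luminescence of wells with medium and substrate only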
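Test system: human U3A cells carrying STAT3-luciferase construct; control set: IL-6-only wells as 100% reference; timing: compound pre-incubation 1 h before IL-6, then 6 h stimulation at 37 °C; also added: IL-6 stimulus at 33 ng/mL final; evaluation: % activation versus median of IL-6-stimulated wells; detection: reporter luminescence signal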
Numbers without * were called inactive; . = no result given.

SMILES	STAT3 blocker	APP 5'UTR act	NF-kB expr up	STAT1 act	STAT1 blocker	STAT3 activator
CCOc1ccccc1C(=O)N[C@H](C(=O)Nc1cc(S(=O)(=O)N(C)C)ccc1OC)C(C)C	-1	10	0.91	101	-3	102
Cc1ccc(NC(=O)C2CCCN(c3ncccn3)C2)cc1F (configuration not stated)	-11	89	3.5*	149*	-53	112
Cc1cc(C(=O)N/N=C/c2cccc([N+](=O)[O-])c2)c(C)n1-c1ccccc1	-5	36	1.2	132*	-35	104
CC(C)=CCN1CCN(Cc2cn[nH]c2C2CCCCC2)CC1CCO (configuration not stated)	11	15	.	95	4	95
CCOC(=O)C1CCN(C(=O)CSc2ccccc2Cl)CC1	10	5	1	98	1	98
COc1ccc(Nc2ncnc3ccccc23)cc1	-4	52	2.4	129*	-33	103
Cc1nonc1C(=O)N/N=C/c1cc2c(cc1Br)OCO2	-33	3	1.5	119	-22	133*
CCCOc1ccc(N2C(=O)CC(SCc3nc4ccccc4[nH]3)C2=O)cc1 (configuration not stated)	1	-6	0.97	91	8	101
Cc1cccc(NC(=O)c2ccc(N3CCOCC3)c([N+](=O)[O-])c2)n1	6	65	2	117	-22	99
CCCCOCCCNc1ncnc2c1[nH]c1ccccc12	56*	-5	0.5	62	41*	55
C=CCNc1ncnc2c1cnn2-c1ccc(C)cc1C	-7	21	1.1	105	-5	106
COCCn1c(C)cc(C(=O)CSc2nc3ccccc3c(=O)[nH]2)c1C	-1	23	1.7	142*	-46	106
N/C(=N\OC(=O)c1ccccc1[N+](=O)[O-])c1ccccn1	18	104	3.9*	94	6	94
Cc1c(Cl)cccc1N(Cc1ccc(C(=O)O)cc1)S(=O)(=O)c1ccccc1	0	10	1.3	89	11	104
COc1cc(/C=N/N=C(N)N)ccc1OCc1ccccc1Cl	12	13	4.3*	90	11	92
CC1=C/C(=N\OS(=O)(=O)c2ccccc2)C(C)=CC1=O	9	-95	9.8*	100	-1	91
COc1ccc(-c2csc(C)n2)cc1OC	10	14	1.9	105	-5	97
CCCc1ccc(-c2ccc(F)c(N)c2)nc1	97*	140*	4.2*	67	37*	24
O=C1C2C3C=CC(C3)C2C(=O)N1c1ccc(Cc2ccncc2)cc1 (configuration not stated)	23	11	0.85	89	12	83
CCc1cc2c(=O)c(-c3ccc4c(c3)OCCO4)coc2cc1OC(=O)c1ccco1	18	141*	2.9	107	-8	89
Cc1ccc(-c2c[n+](CC(=O)Nc3cc(=O)n(C)c(=O)n3C)c3n2CCC3)cc1	-4	0	0.85	95	6	105
CC1=NN(C(N)=S)C(=O)C1N=Nc1ccccc1 (configuration not stated)	5	12	1.7	130*	-34	99
CCOC(=O)c1cc(C(=O)Nc2ccc(C)c(F)c2)nn1C	-18	70	3.2	135*	-40	116
O=c1c2cc(N3CCOCC3)ccc2[nH]c(=S)n1CCc1ccccc1	30	14	1.8	132*	-36	82
COc1ccc(C)cc1N(C(=O)c1ccccc1)c1nc2ccccc2s1	-27	-4	0.76	105	-6	127
SMILES	STAT3 blocker	APP 5'UTR act	NF-kB expr up	STAT1 act	STAT1 blocker	STAT3 activator
COc1cccc2[nH]c3c(N4CCN(Cc5ccc6c(c5)OCO6)CC4)ncnc3c12	18	-4	0.51	104	-4	88
N#C/C(=C\c1ccc(N2CCCCC2)o1)C(N)=O	12	30	1.3	117	-19	92
COc1ccc(S(=O)(=O)N(C)C)cc1NS(=O)(=O)c1ccc(F)c(F)c1F	2	-14	1.1	94	7	97
COCCOc1cc(NC(=O)CS(=O)(=O)CC(=O)N(C)C)c(Cl)cc1Cl	5	21	1	104	-7	100
Cc1cc(C)c2cc3c(N)c(C(=O)N4CCOCC4)sc3nc2c1	3	86	0.93	144*	-51	102
COc1ccc(Cl)cc1NC(=O)c1cccc(NC(=O)CCC(=O)O)c1	8	3	1.1	111	-12	96
COc1ccccc1OCC(=O)Nc1ccccn1	16	125	1.1	129*	-29	92
COc1ccc(C2=NN(C)C(=NCc3ccccc3)SC2)cc1	22	-6	1.2	103	-3	85
Cc1nc(-c2ccccc2)sc1-c1ccnn1C	16	141*	6.4*	141*	-46	89
O=C(Nc1ccc(F)cc1F)c1cc2nc3c(c(C(F)(F)F)n2n1)CCCC3	0	173*	0.45	105	-5	100
CCCCSc1nc(O)cc(=O)n1CC	8	10	1.2	97	2	97
CCCn1c(/C=C/c2ccccc2)nc2ccccc21	-9	123	5.6*	144*	-50	112
CCN(C(=O)COC(=O)c1cccc(NS(=O)(=O)c2ccc(F)c(F)c2)c1)C1CCS(=O)(=O)C1 (configuration not stated)	3	12	0.97	103	-3	98
CCOc1ccc(Oc2ccccc2NC(=O)CCNC(C)=O)cc1	8	32	1.9	91	8	100
C=CCn1c(SC)nc2sc3c(c2c1=O)CCc1ccccc1-3	-22	13	1.9	108	-9	115
O=C(CSc1cccc[n+]1[O-])c1cc2ccccc2o1	-1	31	4.2*	112	-14	107
Cn1c(SCc2ccccc2F)nnc1-c1cnccn1	0	61	2	137*	-40	104
Cc1ccc2nc(-c3ccc(NC(=O)COC(=O)c4cncc(Br)c4)cc3)sc2c1	8	152*	6.5*	144*	-48	98
O=C(NCCCN1CCOCC1)C(=O)N/N=C/c1ccc2c(c1)OCO2	0	9	1.5	99	0	102
Cc1cccc(NC(=O)CCC(=O)N/N=C/c2ccco2)c1	2	-7	0.95	106	-7	99
COc1ccccc1Cc1nc(-c2ccncc2)no1	11	17	1.2	106	-6	92
COc1ccc(C(CNC(=O)c2ccccc2SC)N(C)C)cc1 (configuration not stated)	11	-17	1.3	106	-8	97
c1ccc(-c2noc(-c3ccc4ccccc4c3)n2)nc1	113*	-49	0.2	18	88*	9
Cc1ccc(N2C(=O)C3C(C2=O)C2C=CC3C23CC3)c([N+](=O)[O-])c1 (configuration not stated)	15	-13	1.5	98	2	91
COc1ccc(/C=C(\C#N)C(=O)OCC(=O)Nc2ccc(-c3nc4ccc(C)cc4s3)cc2)cc1	42	184*	4.5*	115	-15	65
O=C(N/N=C/c1ccccn1)c1ccco1	2	-1	2.5	106	-7	105
COc1ccc(N2CCN(C(=O)CCNS(=O)(=O)c3ccccc3)CC2)cc1	10	-1	1.1	108	-11	97
COc1ccccc1-c1nc(-c2ccccn2)no1	75*	98	2.5	68	36*	42
CC(=O)Cc1nsc(Nc2ccc3c(c2)OCCO3)n1	-12	92	2.1	148*	-52	114
O=[N+]([O-])c1ccc(N=NNc2ccccc2)cc1	7	58	3.6*	135*	-40	96
